For test [1], the species on record is Homo sapiens. As to the kind of experiment: Selectivity index, IC50 for human plasmin/IC50 for human uPA.
Test [2] can be described thus: Selectivity for mouse uPA over tPA.
The nature of test [3]: Selectivity index, IC50 for bovine trypsin/IC50 for human uPA.
In test [4] the target is Thrombin and urokinase-type plasminogen activator (Homo sapiens) (UniProt P00734+P00749). The test is described as follows: Selectivity index, IC50 for human thrombin/IC50 for human uPA. It is filed as protein assay.
The species named for test [5] is Homo sapiens. As to the kind of experiment: Selectivity index, IC50 for recombinant tPA/IC50 for human uPA.
The target of test [6] is Coagulation factor X (Bos taurus) (UniProt P00743). The test is described as follows: (§1) Inhibition of bovine F10a at 250 uM.
Test [7] can be described thus: Selectivity for mouse uPA over plasmin.
Test [8] can be described thus: Inhibition of bovine trypsin. Set-up: species or system Bos taurus. In short, it runs like this:
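Bovine trypsin, approx. 5 mU, is preincubated with inhibitor for 15 min at 37 °C. BAPNA substrate is then added at 425 µM (Km 1 mM) in Tris pH 8.2. The pNA release rate is read at 405 nm, duplicate wells, and IC50 comes from a four-parameter logistic fit.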

Test [9] addresses Coagulation factor X (Bos taurus) (UniProt P00743). The test is described as follows: Inhibition of bovine F10a at 125 uM.
For test [10], the target named is Tissue-type plasminogen activator (Homo sapiens, UniProt P00750). The test is described as follows: Inhibition of recombinant tPA. An outline of the steps: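 Recombinant tPA, approx. 5 mU, in Tris pH 8.3, is preincubated with inhibitor for 15 min at 37 °C. S-2288 is then added at 1.25 mM (Km 1 mM). Absorbance change is read at 405 nm, in duplicate, and IC50 comes from a four-parameter logistic fit.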

The target in test [11] is Plasminogen (Homo sapiens, UniProt P00747). As to the kind of experiment: Inhibition of human plasmin. In short, it runs like this: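 Plasmin from human plasma, approx. 5 mU, in Tris pH 7.4, with a 15-min 37 °C inhibitor preincubation. […] Initial rate is read at 405 nm, in duplicate, and IC50 is obtained by four-parameter logistic fitting.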
In test [12] the target is Prothrombin (Homo sapiens, UniProt P00734). The test is described as follows: Inhibition of human thrombin. In short, it runs like this:
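Thrombin from human plasma, approx. 5 mU, in Tris pH 8.3, with a 15-min 37 °C inhibitor preincubation. […] Initial rate is read at 405 nm, duplicates, and IC50 is obtained by four-parameter logistic fitting.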

The target of test [13] is T1, Coagulation factor X (Bos taurus, UniProt P00743). The test is described as §1.
Test [14] has as its target T2, Urokinase-type plasminogen activator (Homo sapiens, UniProt P00749). As to the kind of experiment: Inhibition of human uPA.
Test [15] can be described thus: Selectivity index, IC50 for bovine F10a/IC50 for human uPA.
The target of test [16] is T1, Coagulation factor X. The test is described as follows: Inhibition of bovine F10a.
Test [17] addresses T2, Urokinase-type plasminogen activator. The test is described as follows: Inhibition of mouse uPA. As to conditions: target entry is the homologue from another species.

One may read the inhibition as the drop in the measured response relative to a control, in per cent. The low end stands for a weak effect, the high end for a strong effect. As usually defined, the IC50 is the point on the concentration scale where inhibition reaches its midpoint.

Structures are written as SMILES.

Plasminogen, sequence (P00747 97-580 limits assumed): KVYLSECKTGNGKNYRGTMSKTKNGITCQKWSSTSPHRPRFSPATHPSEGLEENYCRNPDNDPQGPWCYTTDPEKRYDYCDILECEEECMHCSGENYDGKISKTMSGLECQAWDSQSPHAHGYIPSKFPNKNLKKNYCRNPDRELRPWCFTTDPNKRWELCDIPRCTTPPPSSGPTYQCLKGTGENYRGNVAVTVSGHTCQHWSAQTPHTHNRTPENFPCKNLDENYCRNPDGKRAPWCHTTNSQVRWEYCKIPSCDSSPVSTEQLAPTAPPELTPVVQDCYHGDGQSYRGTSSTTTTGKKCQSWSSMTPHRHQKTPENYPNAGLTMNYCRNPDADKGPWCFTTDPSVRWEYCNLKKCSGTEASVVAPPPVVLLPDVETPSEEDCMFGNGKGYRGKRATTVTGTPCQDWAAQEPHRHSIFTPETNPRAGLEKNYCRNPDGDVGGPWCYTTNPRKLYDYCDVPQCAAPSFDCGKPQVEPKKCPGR
Plasminogen, sequence (P00747 581-810 limits assumed): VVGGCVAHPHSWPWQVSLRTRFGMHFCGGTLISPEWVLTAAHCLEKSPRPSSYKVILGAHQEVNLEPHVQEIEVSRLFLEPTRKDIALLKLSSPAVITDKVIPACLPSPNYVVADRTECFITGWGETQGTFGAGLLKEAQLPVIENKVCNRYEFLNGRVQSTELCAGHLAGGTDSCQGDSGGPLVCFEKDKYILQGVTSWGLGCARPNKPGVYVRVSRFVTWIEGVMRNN
Tissue-type plasminogen activator, sequence (P00750 whole entry): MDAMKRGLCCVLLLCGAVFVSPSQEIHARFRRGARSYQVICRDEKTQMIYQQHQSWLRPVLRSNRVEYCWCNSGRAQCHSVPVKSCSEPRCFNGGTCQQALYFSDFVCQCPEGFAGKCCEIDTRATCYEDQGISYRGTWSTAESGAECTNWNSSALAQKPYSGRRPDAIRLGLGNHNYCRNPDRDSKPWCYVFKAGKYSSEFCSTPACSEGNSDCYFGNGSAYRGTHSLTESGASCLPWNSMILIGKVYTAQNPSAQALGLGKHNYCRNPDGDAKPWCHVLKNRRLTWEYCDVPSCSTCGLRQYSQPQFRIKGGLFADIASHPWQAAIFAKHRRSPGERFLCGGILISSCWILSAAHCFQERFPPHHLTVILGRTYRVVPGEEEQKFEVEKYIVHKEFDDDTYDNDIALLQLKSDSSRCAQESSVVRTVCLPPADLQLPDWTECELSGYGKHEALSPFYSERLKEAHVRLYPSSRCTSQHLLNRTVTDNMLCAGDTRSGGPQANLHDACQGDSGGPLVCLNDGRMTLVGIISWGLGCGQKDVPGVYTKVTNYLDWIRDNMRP
Coagulation factor X (Bos taurus), sequence (P00743 41-180 limits assumed): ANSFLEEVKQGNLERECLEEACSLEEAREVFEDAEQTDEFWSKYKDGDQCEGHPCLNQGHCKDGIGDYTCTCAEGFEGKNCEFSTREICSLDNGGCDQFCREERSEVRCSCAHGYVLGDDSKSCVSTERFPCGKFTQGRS
Coagulation factor X (Bos taurus), sequence (P00743 234-492 limits assumed): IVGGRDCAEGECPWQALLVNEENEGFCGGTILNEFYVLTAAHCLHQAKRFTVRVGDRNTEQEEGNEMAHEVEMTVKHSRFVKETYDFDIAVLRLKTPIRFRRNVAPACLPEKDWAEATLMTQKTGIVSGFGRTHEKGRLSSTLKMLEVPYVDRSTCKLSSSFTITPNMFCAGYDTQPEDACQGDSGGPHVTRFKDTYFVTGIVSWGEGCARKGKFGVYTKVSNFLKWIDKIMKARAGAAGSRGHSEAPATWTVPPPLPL
T1 sequence (P00743 41-180 limits assumed): as the sequence (P00743 41-180 limits assumed) above
T1 sequence (P00743 234-492 limits assumed): as the sequence (P00743 234-492 limits assumed) above

On to `CC(=O)Nc1ccc(OP(=O)(Oc2ccc(NC(C)=O)cc2)C(Cc2ccc(NC(=N)N)cc2)NC(=O)[C@H](C)NC(=O)[C@@H](CO)NC(=O)OCc2ccccc2)cc1` (stereo not given in full), for which the Selectivity index amounted to 130 in test [1], 30 in [3], 200 in test [4] and 1000 in test [5]. Moreover, the Selectivity ratio in [2] and in [7] was 5 in each case. Besides, the inhibition in test [6] was found to be 58%. The compound further yielded a half-inhibitory concentration (IC50) in test [8] of 200 nM.
As to `C[C@H](NC(=O)[C@@H](CO)NC(=O)OCc1ccccc1)C(=O)NC(Cc1ccc(NC(=N)N)cc1)P(=O)(Oc1ccccc1)Oc1ccccc1` (stereo not given in full), the Selectivity index in test [1] was 470; in test [3] it was 70; in test [4], 4700; in test [5] it was 1000. The inhibition in test [9] is 43%. This compound displayed an IC50 in [8] of 300 nM.
Regarding `C[C@H](NC(=O)[C@@H](CO)NC(=O)c1cccs1)C(=O)NC(Cc1ccc(N=C(N)N)cc1)P(=O)(Oc1ccccc1)Oc1ccccc1` (stereo not given in full), the IC50 in test [10] turned out to be 13000 nM; in test [11], 10000 nM; in test [12], 35000 nM; in test [13], 250000 nM; in [14], 6.9 nM.
In the case of `C[C@H](NC(=O)[C@@H](CO)NS(=O)(=O)c1ccc(Br)cc1)C(=O)NC(Cc1ccc(NC(=N)N)cc1)P(=O)(Oc1ccccc1)Oc1ccccc1` (stereo not given in full), the Selectivity index in test [1] came out at 136; in test [15], 9000; in [3], 36; in test [4], 451; in [5], 560. The IC50 came out at 3700 nM in [10]; 900 nM in test [11]; 2980 nM in test [12]; 240 nM in test [8]; 58000 nM in test [16]; 6.6 nM in test [14].
Take `CC(=O)Nc1ccc(OP(=O)(Oc2ccc(NC(C)=O)cc2)C(Cc2ccc(N=C(N)N)cc2)NC(=O)[C@H](C)NC(=O)[C@@H](CO)NC(=O)OCc2ccccc2)cc1` (stereo not given in full): the IC50 in test [10] is 6400 nM; in test [11], 900 nM; in [12], 1500 nM; in test [17], 410 nM; in test [14], 6.7 nM.

For the origin of these results see ChEMBL document CHEMBL1149362, “Diphenyl phosphonate inhibitors for the urokinase-type plasminogen activator: optimization of the P4 position” (J Med Chem, 2006).
